DTT redox prof: compounds producing H2O2 with reducing agent – biochemical, NIH compound library profiling, artefact control for MLSCN library redox annotation, primary screen | DTT-dependent redox cycling H2O2, phenol red/HRP absorbance; 100% = 100 µM peroxide control, 0% = buffer | activation, % at 10 µM | 200,000 compounds, 0.03% hits;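 active = activation of at least 50% relative to the plate's high and low controls in the primary single-dose screen; inactive = activation below 50%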;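 also: compound incubated with DTT at 0.8 mM final as the reducing agent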
PfG6PD inh: PfG6PD enzyme inhibitors, primary screen, biochemical, fluorescence intensity, uHTS | AID 504690, 2011 | glucose-6-phosphate dehydrogenase-6-phosphogluconolactonase (Plasmodium falciparum 3D7) | PfGluPho enzyme, NADPH resazurin-diaphorase fluorescence | inhibition, % at 20 µM | 350,000 compounds, 0.78% hits;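 active = inhibition reaching at least a set limit at 20 µM in the primary screen, cut at about 59% in these data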;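 also: 0% = DMSO wells with substrate and 100% = DMSO wells lacking glucose-6-phosphate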
G6PDH counter: L. mesenteroides G6PDH inhibitors, counter-screen for G6PDH-coupled screening assays, biochemical, Leuconostoc mesenteroides enzyme; inhibition, % at 5 µM; 200,000 compounds, 0.12% hits; Purified L. mesenteroides G6PDH, diaphorase/resazurin coupled fluorescence, 45 min
Lmaj promast: Leishmania major promastigote growth inhibition, primary screen; Leishmania major promastigotes, resazurin fluorescence viability; 200,000 compounds, 9% hits; inhibition, % at 10 µM;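 also: promastigotes grown with compound for 44 hours at 28 °C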
Diaphorase inh: diaphorase inhibitors and chemical oxidizers, primary screen, counter-screen for diaphorase-coupled primary assays, biochemical, uHTS, resorufin fluorescence | 190,000 compounds, 0.69% hits | AID 1217, 2008 | inhibition, % at 20 µM | diaphorase resazurin-to-resorufin fluorescence, NADH, 16 min; bacterial (C. kluyveri) enzyme, not human;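 active = primary screen inhibition at 20 µM above a set limit, cut at about 50% in these data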;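 also: plate controls were DMSO with full reaction for no effect and wells lacking NADH for full effect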
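Test system: Clostridium kluyveri diaphorase enzyme / Quantity: diaphorase at 0.14 U/mL in enzyme working solution / Incubation: 16-min room-temperature incubation before reading / Benchmarks: NADH-free wells as positive control, DMSO-only neutral wells / Signal: resorufin fluorescence 544/590 nm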
Diaph act CS: compounds boosting diaphorase resazurin reduction – biochemical, uHTS, resorufin fluorescence, counter-screen for diaphorase-coupled primary assays, primary screen. activation factor at 20 µM. Diaphorase/resazurin coupled assay, 16 min; stronger effect = higher value; 1 = vehicle wells, 0 = NADH-free wells. 190,000 compounds, 0.005% hits. AID 1229, 2008;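 active = diaphorase activity raised at least twofold by the compound at 20 µM; inactive = activation factor below 2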
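Test system: Clostridium kluyveri diaphorase, purified enzyme; input: enzyme 0.07 U/mL final; buffer or medium: 50 mM HEPES pH 7.4 with 4.542 mM MgCl2, 0.005% Tween 20; also added: 0.114 mM NADH and 0.1 mM resazurin, final amounts; schedule: 16 min enzyme reaction, ambient temperature; technique: fluorescence of resorufin, 544 nm excitation, 590 nm emission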
Numbers without * were called inactive; / = no result shown. Only a selection was taken, and hits are over-represented in it overall. Rule as the data show it, unless noted: active = inhibition above about 50%; inactive = the rest.

SMILES	DTT redox prof	PfG6PD inh	G6PDH counter	Lmaj promast	Diaphorase inh	Diaph act CS
COc1ccc(NS(=O)(=O)c2cc([N+](=O)[O-])ccc2N/N=C\c2c(C)[nH]c3ccccc23)cc1	1.2	12.0	-2.3	98.2*	13.0	0.9
Cc1nn(-c2ccccc2)c(N2CCCC2)c1/C=N/NC(=S)Nc1ccccc1C(F)(F)F	0.1	2.8	0.5	99.1*	15.2	0.8
Clc1ccc(-c2nc3ccccn3c2CN2CCCCC2)cc1	-1.8	-5.5	0.0	76.8*	7.9	0.9
COC(=O)c1sc(NC(=O)CSc2nc3cccnc3n2C)nc1C	/	-3.8	/	/	/	/
CCOCCCNS(=O)(=O)c1ccc(-n2cnnn2)c(OC)c1	0.2	-7.7	0.6	-7.8	5.4	0.9
Cc1ccc(NC(=O)CCNS(=O)(=O)c2ccc(OC(F)(F)F)cc2)c(O)c1	/	10.4	/	/	/	/
O=C1N(Cc2cccc(Cl)c2)C[C@@H]2C[C@@H](c3cccc4ncccc34)N3CCC[C@@]123	-0.5	7.0	6.0	100.0*	8.3	0.9
Cc1cccc(C)c1OCc1nnc(NC(=O)CSc2ccc(Cl)cc2)s1	0.3	-6.7	5.9	58.9*	11.6	0.9
COc1ccc(S(=O)(=O)NCC(c2cccnc2)N2CCN(c3ccccc3OC)CC2)cc1C (centres undefined)	-0.1	-2.5	7.2	97.8*	3.3	1
CCN(CCC(=O)Nc1cc([N+](=O)[O-])ccc1OC)Cc1ccccc1	-0.1	5.3	12.0	67.4*	5.4	0.9
CCOC(=O)N(C)c1ccc(C(O)(C(F)(F)F)C(F)(F)F)cc1	-3.5	13.8	12.1	100.0*	12.4	0.9
N#CC(C(=O)OC1CCCCC1)c1nc2ccccc2nc1N1CCCCC1 (centres undefined)	1.9	/	0.5	54.0*	14.6	0.9
CCN1CC=C2C(C#N)=C(N)C(C#N)(C#N)C(c3cc(Cl)ccc3Cl)C2C1 (centres undefined)	1.7	9.9	13.9	65.0*	36.5	0.6
COc1ccc2nc(N=NC3=C(O)CC(C)(C)CC3=O)sc2c1	0.1	-15.7	-2.4	-5.6	-1.1	1
Cc1ccc(C)c(NC(=O)CN(C)C(=O)COc2ncnc3sccc23)c1	/	-6.5	0.6	58.5*	13.4	0.9
O=C(COC(=O)CCSc1ccc(Cl)cc1)NCCc1ccccc1	0.7	1.2	-5.5	-5.0	55.0*	0.4
COC(=O)C1=C(C)NC(C)=C(C(=O)OC)C1c1cn(-c2ccccc2)nc1-c1ccco1	-0.2	6.2	3.3	64.4*	28.5	0.7
COc1ccccc1NC(=O)c1cnc(Nc2ccccc2OC)c2ccccc12	0.0	2.1	-14.0	95.3*	0.0	1
COc1ccccc1/C=C/C(=O)OCC(=O)Nc1cc(C(F)(F)F)ccc1N1CCOCC1	2.4	13.3	-23.9	-5.1	21.8	0.8
O=C(COc1cccc(Cl)c1)N/N=C\c1cc2ccccc2nc1Cl	0.3	2.4	0.6	-6.6	1.8	1
Cc1ccc2nc(-c3ccncc3)c(NC3CCCCC3)n2c1	-1.8	-8.4	0.8	65.4*	1.5	1
CCCN1CCC2(CC1)C(C#N)=C(N)Oc1c2sc2nc(C)cc(C)c12	1.5	14.5	3.1	52.0*	32.6	0.7
C=CCn1c(SCC(=O)NC2CC2)nc2sc(CC)cc2c1=O	0.0	-10.8	3.7	57.9*	10.9	0.9
O=c1cc(-c2cccc([N+](=O)[O-])c2)[nH][nH]1	-0.3	-9.3	-3.6	58.3*	21.8	0.8
COCC(C)n1c(SCC(=O)c2cc(C)n(C)c2C)nc2ccccc2c1=O (centres undefined)	0.1	4.7	0.1	83.8*	0.0	1
SMILES	DTT redox prof	PfG6PD inh	G6PDH counter	Lmaj promast	Diaphorase inh	Diaph act CS
OC(COCCOc1ccc(Br)cc1)CN1CCCCC1 (centres undefined)	-0.7	12.0	2.6	71.2*	-5.5	1.1
COc1ccccc1/C=C/C(=O)NC(=S)Nc1ccccn1	/	-3.6	/	/	/	/
CC(=O)c1ccc(N(CC(=O)NC2CCS(=O)(=O)C2)S(=O)(=O)c2ccc(Cl)cc2)cc1 (centres undefined)	/	4.2	/	/	/	/
CCOC(=O)c1ccccc1Oc1c(F)c(F)nc(NCCO)c1F	-3.7	3.4	22.6	81.7*	16.5	0.8
COCCCN(C(=S)Nc1ccc(OC)cc1)C(C)c1ccncc1 (centres undefined)	0.3	-11.9	7.7	3.0	6.9	0.9
COc1ccc(Cl)cc1C(=O)Nc1ccccc1N1CCCCC1	/	11.6	/	/	/	/
COc1cc(N/N=C/c2ccccc2O)ncn1	0.1	-2.4	35.5	82.4*	35.3	0.6
O=C1N(Cc2cccnc2)C[C@@H]2C[C@@H](c3ccccc3C#Cc3ccccc3)N3CCC[C@@]123	-0.9	-0.2	5.0	5.7	36.5	0.6
O=C1c2cccc3c([N+](=O)[O-])ccc(c23)C(=O)N1c1ccccn1	-4.8	55.2	18.2	100.5*	21.0	0.8
CC1CC(CC(=O)NNc2nc(-c3ccccc3)cs2)C(=O)O1 (centres undefined)	-0.9	0.9	3.5	32.2	-6.6	1.1
CCCCn1c(N)c(N(CC(C)C)C(=O)CSCc2c(C)noc2C)c(=O)[nH]c1=O	/	-1.8	/	/	/	/
CC(C)(C)n1nnnc1C(c1cccc(C#N)c1)N1CCC(Cc2ccccc2)CC1 (centres undefined)	0.0	-1.7	-19.7	83.4*	19.3	0.8
c1ccc(Cn2c(CN3CCCC3)nc3ccccc32)cc1	-7.4	-9.0	1.9	3.5	5.5	0.9
Cn1c(N)c(C(=O)c2ccc(C#N)cc2)c(=O)n(C)c1=O	0.1	21.9	-1.2	-3.3	9.2	0.9
CC(=O)n1cc([C@H]2C=C(C(=O)N3CCN(Cc4ccc5c(c4)OCO5)CC3)O[C@@H](OCc3ccc(CO)cc3)C2)c2ccccc21	0.3	6.0	6.9	76.2*	23.0	0.8
